Measured values as given in ChEMBL document CHEMBL1137748, “Design, synthesis and characterization of novel 2-(2,4-disubstituted-thiazole-5-yl)-3-aryl-3H-quinazoline-4-one derivatives as inhibitors of NF-kappaB and AP-1 mediated transcription activation and as potential anti-inflammatory agents” (Eur J Med Chem, 2009).

What was measured:
HEK293 = test: Inhibition of NF-kappaB expressed in HEK293 cells assessed as inhibition of TNF-alpha-induced transcriptional activation at 10 uM treated 24 hrs before TNFalpha challenge measured after 20 to 24 hrs by luciferase assay relative to control; type: cell-based
Method in brief: (§1)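 HEK/NF-κB cells stably carrying an NF-κB response element driving luciferase. Plated at 5×10^4 cells/well and held 24 h at 37 °C, 5% CO2. Compounds in 0.1% DMSO were added to replicate wells for 24 h, then TNF-α was added and cells were incubated 20–24 h. Bright-Glo lysis/substrate was added and luminescence read. The replicate mean was normalized to the maximal control.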

Rattus norvegicus = test: Antiinflammatory activity in Sprague-Dawley rat assessed as protection against carrageenan-induced paw edema at 50 mg/kg, po administered 1 hr before carrageenan challenge measured after 3 hrs relative to control; type: functional
Method in brief: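 Sprague-Dawley rats of either sex, 150–250 g, fasted 18 h, n = 4 per group, each group run against a vehicle control. Dosed orally at 50 mg/kg in freshly made 0.2% agar suspension. One hour later, 0.1 ml of 1% carrageenan in saline was injected subplantar into the right hind paw. Paw volume was read by plethysmometer at 3 h. % protection = (control − test)/control × 100.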

[1] = biological target: Transcription factor Jun (Homo sapiens) (UniProt P05412); test: Inhibition of AP1 expressed in HEK293 cells assessed as inhibition of PMA-induced transcriptional activation at 10 uM treated 24 hrs before PMA challenge measured after 20 to 24 hrs by luciferase assay relative to control
[2] = Inhibition of NF-kappaB expressed in HEK293 cells assessed as inhibition of TNF-alpha-induced transcriptional activation treated 24 hrs before TNFalpha challenge measured after 20 to 24 hrs by luciferase assay; type: cell-based; method in brief: as §1

Transcription factor Jun (Homo sapiens), sequence (P05412 whole entry): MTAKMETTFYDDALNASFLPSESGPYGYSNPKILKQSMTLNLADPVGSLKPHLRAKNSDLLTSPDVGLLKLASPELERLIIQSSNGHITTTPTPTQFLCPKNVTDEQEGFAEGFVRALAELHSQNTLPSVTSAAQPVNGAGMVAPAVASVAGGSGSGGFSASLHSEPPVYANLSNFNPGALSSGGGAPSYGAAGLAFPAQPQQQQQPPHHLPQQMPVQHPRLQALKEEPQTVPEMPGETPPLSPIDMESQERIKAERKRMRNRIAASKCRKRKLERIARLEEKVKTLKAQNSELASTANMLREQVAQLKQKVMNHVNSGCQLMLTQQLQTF

| Structure (SMILES) | inhibition [1] [%] | inhibition (HEK293) [%] | Activity (Rattus norvegicus) [%] | IC50 [2] [µM] |
| --- | --- | --- | --- | --- |
| COc1ccccc1-n1c(-c2sc(Nc3ccc(Cl)cc3)nc2C)nc2ccccc2c1=O |  |  | 27 |  |
| Cc1ccccc1-n1c(-c2sc(Nc3ccc(Cl)cc3)nc2C)nc2ccccc2c1=O |  |  | 45 |  |
| CC(=O)c1ccc(-n2c(-c3sc(Nc4ccc(Cl)cc4)nc3-c3ccccc3)nc3ccccc3c2=O)cc1 | 31 | 0 | 23 |  |
| CNc1nc(C)c(-c2nc3ccccc3c(=O)n2-c2ccc(Cl)cc2)s1 | 82 | 93 | 71 | 3.3 |
| CC(=O)c1ccc(-n2c(-c3sc(Nc4ccc(Cl)cc4)nc3N)nc3ccccc3c2=O)cc1 | 2 | 12 | 53 |  |
| CNc1nc(C)c(-c2nc3ccccc3c(=O)n2-c2ccccc2C)s1 | 67 | 16 | 35 |  |
| Cc1cccc(-n2c(-c3sc(Nc4ccc(Cl)cc4)nc3C)nc3ccccc3c2=O)c1 | 39 | 2 |  |  |
| CC(=O)c1ccc(-n2c(-c3sc(Nc4ccccc4)nc3C)nc3ccccc3c2=O)cc1 | 7 | 15 |  |  |
| CNc1nc(C)c(-c2nc3ccccc3c(=O)n2-c2ccc(C(C)=O)cc2)s1 | 0 | 71 | 42 | 5.5 |
| Cc1nc(Nc2ccccc2)sc1-c1nc2ccccc2c(=O)n1-c1ccccc1Cl | 21 | 6 |  |  |
| CNc1nc(C)c(-c2nc3ccccc3c(=O)n2-c2cccc(C)c2)s1 | 20 | 10 |  |  |

Second part, led by results:

| inhibition [1] [%] | Structure (SMILES) | inhibition (HEK293) [%] | Activity (Rattus norvegicus) [%] | IC50 [2] [µM] |
| --- | --- | --- | --- | --- |
| 60 | Cc1ccccc1-n1c(-c2sc(Nc3ccccc3)nc2C)nc2ccccc2c1=O | 21 | 42 |  |
| 15 | CNc1nc(-c2ccccc2)c(-c2nc3ccccc3c(=O)n2-c2ccc(C(C)=O)cc2)s1 | 4 |  |  |
| 0 | Cc1nc(Nc2ccc(Cl)cc2)sc1-c1nc2ccccc2c(=O)n1-c1ccccc1 | 0 | 4 |  |
| 0 | COc1ccc(-n2c(-c3sc(Nc4ccc(Cl)cc4)nc3C)nc3ccccc3c2=O)cc1 | 0 | 5 |  |
| 32 | Cc1ccccc1-n1c(-c2sc(Nc3ccc(Cl)cc3)nc2-c2ccccc2)nc2ccccc2c1=O | 27 | 51 |  |
| 2 | Cc1ccc(-n2c(-c3sc(Nc4ccc(Cl)cc4)nc3C)nc3ccccc3c2=O)cc1 | 12 | 37 |  |
| 9 | Cc1nc(Nc2ccccc2)sc1-c1nc2ccccc2c(=O)n1-c1ccc(Cl)cc1 | 79 | 72 | 5.5 |
| 0 | O=c1c2ccccc2nc(-c2sc(Nc3ccc(Cl)cc3)nc2-c2ccccc2)n1-c1ccccc1Cl | 24 | 61 |  |
| 16 | Cc1nc(Nc2ccccc2)sc1-c1nc2ccccc2c(=O)n1-c1ccccc1 | 25 | 12 |  |
| 0 | Cc1ccc(Nc2nc(-c3ccccc3)c(-c3nc4ccccc4c(=O)n3-c3ccc(Cl)cc3)s2)cc1 | 0 |  |  |
| 21 | Cc1nc(Nc2ccc(Cl)cc2)sc1-c1nc2ccccc2c(=O)n1-c1ccccc1Cl | 60 | 58 |  |
| 27 | O=c1c2ccccc2nc(-c2sc(Nc3ccc(Cl)cc3)nc2-c2ccccc2)n1-c1ccccc1 | 0 |  |  |
| 84 | Cc1nc(Nc2ccc(Cl)cc2)sc1-c1nc2ccccc2c(=O)n1-c1ccc(Cl)cc1 | 96 | 38 | 3.3 |
| 0 | Nc1nc(Nc2ccc(Cl)cc2)sc1-c1nc2ccccc2c(=O)n1-c1ccc(Cl)cc1 | 0 | 37 |  |
| 2 | CC(=O)c1ccc(-n2c(-c3sc(Nc4ccc(Cl)cc4)nc3C)nc3ccccc3c2=O)cc1 | 0 | 13 |  |
